The nature of data set [1]: folding enthalpy; higher = less favourable; fluorescence melt of hairpins on a sequencing array, two-state fit. The settings on record: sodium 0.088 M. The essentials:
(§1)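 To match UV melts, fitted temperatures were raised by 9.35 °C. These fits were bootstrapped two-state models that gave melting temperature and folding enthalpy, combined by inverse variance over four replicates. The input was normalised Cy3 fluorescence of library hairpins with annealed Cy3 and quencher oligos on a sequenced MiSeq flow cell, imaged in 50 mM Na-HEPES pH 8.0, 25 mM NaCl in 2.5 °C steps up to 60 °C.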

A short description of data set [2]: melting temperature; fluorescence melt of hairpins on a sequencing array, two-state fit, raised by 9.35 °C to match UV melts. The settings on record: sodium 0.088 M. An outline of the steps: as §1

In the case of GCCTGCGAAAGCATTGGC ((((((....)))..))), the folding enthalpy in data set [1] is -21.2 kcal/mol. Also, in data set [2], the Tm was 50.9 °C.
The like results for GCCTGCTCGAAAGAGGGC (((..(((....)))))) were, in that order, -15.7 kcal/mol and 44.5 °C.
Taken in the same sequence, the figures for GCCTGGACGAAAGTCGGC (((..(((....)))))) were -22.6 kcal/mol and 51.2 °C.
On to GCCTGGCGAAAGCAACGC ((.(.((....)).).)), for which the folding enthalpy in data set [1] was -4.54 kcal/mol. Moreover, the Tm in data set [2] is 23.9 °C.
As to GCCTGGCGAAAGCCCCGC ((..(((....)))..)), the folding enthalpy in data set [1] is -8.33 kcal/mol. The Tm in data set [2] stood at 36.3 °C.
Taken in the same sequence, the figures for GCCTGGCGAAAGCGAAGC ((.(.((....)).).)) were -7.77 kcal/mol and 31.9 °C.
For GCCTGGCGAAAGCGATGC ((.(.((....)).).)), in data set [1], the folding enthalpy was -6.61 kcal/mol. Also, the Tm in data set [2] is 37 °C.
The like results for GCCTGGCGAAAGCGTGGC (((..((....))..))) were, in that order, -24.3 kcal/mol and 58.9 °C.
Taken in the same sequence, the figures for GCCTGTGGAAACATAGGC ((((.((....)).)))) were -42.2 kcal/mol and 52.4 °C.
The like results for GCCTGTTCGAAAGAAGGC (((..(((....)))))) were, in that order, -25.6 kcal/mol and 38.8 °C.
GCCTTACGAAAGTAGGC (((.(((....)))))): the folding enthalpy in data set [1] is -29.1 kcal/mol. The Tm in data set [2] was 54.2 °C.
Taken in the same sequence, the figures for GCCTTAGGAAACTAAGGC (((((((....))))))) were -37 kcal/mol and 60.3 °C.
Taken in the same sequence, the figures for GCCTTCACGAAAGTGGGC (((..(((....)))))) were -18.6 kcal/mol and 46.6 °C.
Taken in the same sequence, the figures for GCCTTCCGAAAGGACGGC (((.(((....))).))) were -41.6 kcal/mol and 57.3 °C.
As to GCCTTCCGAAAGGAGGGC (((.(((....))).))), the folding enthalpy in data set [1] was -37 kcal/mol. Besides, the Tm in data set [2] worked out at 62.2 °C.
With GCCTTCGAAAGAAACGGC ((((((....)))..))), the folding enthalpy in data set [1] is -23.7 kcal/mol. The Tm in data set [2] was 36.2 °C.
For GCCTTCGAAAGAACGGC ((((((....))).))), the folding enthalpy in data set [1] was -29.2 kcal/mol. The Tm in data set [2] came out at 48.2 °C.
Taken in the same sequence, the figures for GCCTTGCGAAAGCACTGC ((..(((....)))..)) were -8.58 kcal/mol and 40.3 °C.
With GCCTTGCGAAAGCCCGGC (((..((....))..))), in data set [1], the folding enthalpy is -23.2 kcal/mol. Further, in data set [2], the Tm worked out at 41.8 °C.
Taken in the same sequence, the figures for GCCTTGCGAAAGCGATGC ((.(.((....)).).)) were -11.3 kcal/mol and 47.4 °C.
The like results for GCCTTGCGAAAGCTAAGC ((.(.((....)).).)) were, in that order, -9.38 kcal/mol and 45.8 °C.
Taken in the same sequence, the figures for GCCTTGGGAAACCAAGAC (.(((((....))))).) were -19.3 kcal/mol and 38.7 °C.
For GCCTTGGGAAACTGAGGC ((((..(....)..)))), the folding enthalpy in data set [1] was -29.9 kcal/mol. Besides, the Tm in data set [2] is 45.1 °C.
Taken in the same sequence, the figures for GCCTTTACGAAAGTAGGC (((..(((....)))))) were -28.7 kcal/mol and 43.5 °C.
The like results for GCCTTTCCGAAAGGAGGC (((..(((....)))))) were, in that order, -19.9 kcal/mol and 44.6 °C.
Taken in the same sequence, the figures for GCCTTTGCGAAAGCAGGC (((..(((....)))))) were -20.9 kcal/mol and 50.3 °C.
Consider GCCTTTGGAAACAAGGGC (((.(((....))).))), for which the folding enthalpy in data set [1] was -40.2 kcal/mol. In addition, in data set [2], the Tm was 48.9 °C.
Taken in the same sequence, the figures for GCCTTTTCGAAAGAAGGC (((..(((....)))))) were -30.4 kcal/mol and 42.7 °C.
The like results for GCGAAAAATCGC ((((....)))) were, in that order, -9.87 kcal/mol and 36.2 °C.
As for GCGAAAACGAAAGTTCGC (((..(((....)))))), the folding enthalpy in data set [1] is -30.4 kcal/mol. In addition, the Tm in data set [2] was determined as 51.6 °C.
The like results for GCGAAAATTCGC ((((....)))) were, in that order, -18.6 kcal/mol and 47.8 °C.
The like results for GCGAAACTCGC ((((...)))) were, in that order, -18.9 kcal/mol and 47.4 °C.
Taken in the same sequence, the figures for GCGAAAGAAATTTCGC ((((((....)))))) were -34 kcal/mol and 55 °C.
Regarding GCGAAAGCGAAAGCTCGC (((..(((....)))))), the folding enthalpy in data set [1] is -24.2 kcal/mol. In data set [2], the Tm came out at 56.3 °C.
Taken in the same sequence, the figures for GCGAAAGGAAACTTCCGC (((.(((....))).))) were -27.1 kcal/mol and 42.5 °C.
Taken in the same sequence, the figures for GCGAAATATCGC ((((....)))) were -18.6 kcal/mol and 45.2 °C.
The like results for GCGAACGAAAGTTATCGC ((((((....)))..))) were, in that order, -23.1 kcal/mol and 44.1 °C.
As to GCGAACGAAAGTTCCGC ((((((....))).))), the folding enthalpy in data set [1] is -29.9 kcal/mol. The Tm in data set [2] was 54 °C.
On to GCGAACGGAAACGTTTGC ((.((((....)))).)), for which, in data set [1], the folding enthalpy was -46.8 kcal/mol. Moreover, the Tm in data set [2] was found to be 56.4 °C.
Taken in the same sequence, the figures for GCGAACTCTCGC ((((....)))) were -24.8 kcal/mol and 46.8 °C.
Taken in the same sequence, the figures for GCGAACTGTCGC ((((....)))) were -21.4 kcal/mol and 45.5 °C.
Taken in the same sequence, the figures for GCGAACTTCGC ((((...)))) were -17.3 kcal/mol and 48.5 °C.
Take GCGAAGAAATTCGC (((((....))))): the folding enthalpy in data set [1] is -28.3 kcal/mol. In addition, the Tm in data set [2] was 55.5 °C.
Turning to GCGAAGAGTCGC ((((....)))), in data set [1], the folding enthalpy was -11.8 kcal/mol. The Tm in data set [2] was 48.4 °C.
The like results for GCGAAGATCGC ((((...)))) were, in that order, -13.7 kcal/mol and 49.5 °C.
Turning to GCGAAGCCTCGC ((((....)))), the folding enthalpy in data set [1] was -8.82 kcal/mol. Moreover, in data set [2], the Tm was found to be 50.6 °C.
The like results for GCGAAGCGAAAGCCACGC (((..((....))..))) were, in that order, -8.54 kcal/mol and 42.5 °C.
The like results for GCGAAGCGAAAGCGTGGC ((.(.((....)).).)) were, in that order, -10.5 kcal/mol and 47.3 °C.
As for GCGAAGCGAAAGCGTTGC ((.(.((....)).).)), in data set [1], the folding enthalpy is -12.4 kcal/mol. Moreover, in data set [2], the Tm came to 47.7 °C.
The like results for GCGAAGCGAAAGCTACGC (((.(((....))).))) were, in that order, -40.4 kcal/mol and 55 °C.
The like results for GCGAAGCGAAAGCTATGC ((..(((....)))..)) were, in that order, -7.44 kcal/mol and 40.7 °C.
Taken in the same sequence, the figures for GCGAAGCGAAAGCTCGGC ((..(((....)))..)) were -8.3 kcal/mol and 43.5 °C.
Turning to GCGAAGCGAAAGCTCTGC ((..(((....)))..)), in data set [1], the folding enthalpy was -7.9 kcal/mol. Also, in data set [2], the Tm came to 39.7 °C.
Turning to GCGAAGGCTCGC ((((....)))), in data set [1], the folding enthalpy is -14.4 kcal/mol. In addition, in data set [2], the Tm turned out to be 46.9 °C.
For the sequence GCGAAGTCGAAAGACCGC (((..(((....)))))), in data set [1], the folding enthalpy was -26.9 kcal/mol. For the same sequence, in data set [2], the Tm came to 52.5 °C.
For the sequence GCGAATAATCGC ((((....)))), in data set [1], the folding enthalpy is -14 kcal/mol. Moreover, the Tm in data set [2] was found to be 46.2 °C.
Taken in the same sequence, the figures for GCGAATAGTCGC ((((....)))) were -17.4 kcal/mol and 44.7 °C.
Taken in the same sequence, the figures for GCGAATCCGAAAGGACGC (((..(((....)))))) were -26.1 kcal/mol and 48.7 °C.
In the case of GCGAATCTTCGC ((((....)))), the folding enthalpy in data set [1] was -28 kcal/mol. The Tm in data set [2] amounted to 52.8 °C.
Take GCGAATGTCGC ((((...)))): the folding enthalpy in data set [1] was -17.6 kcal/mol. Also, the Tm in data set [2] is 46.7 °C.
Taken in the same sequence, the figures for GCGACAACGAAAGTTCGC (((..(((....)))))) were -28.6 kcal/mol and 49.4 °C.
Taken in the same sequence, the figures for GCGACAAGTCGC ((((....)))) were -30 kcal/mol and 58 °C.
The like results for GCGACACCGAAAGGTCGC (((..(((....)))))) were, in that order, -34.6 kcal/mol and 61.1 °C.
Regarding GCGACACGTCGC ((((....)))), the folding enthalpy in data set [1] is -28.3 kcal/mol. The Tm in data set [2] is 61.4 °C.
Taken in the same sequence, the figures for GCGACAGCGAAAGCTCGC (((..(((....)))))) were -14.6 kcal/mol and 46.7 °C.
The like results for GCGACAGGAAACTGCCGC (((.(((....))).))) were, in that order, -46.4 kcal/mol and 55.9 °C.
Taken in the same sequence, the figures for GCGACATCTCGC ((((....)))) were -24.2 kcal/mol and 46.5 °C.
GCGACCGAAAGGTAACGC ((((((....)))..))): the folding enthalpy in data set [1] was -29.6 kcal/mol. Also, in data set [2], the Tm was 51.9 °C.
The like results for GCGACCGAAAGGTCACGC ((((((....)))..))) were, in that order, -16.9 kcal/mol and 61.1 °C.
Taken in the same sequence, the figures for GCGACCGAAAGGTCCGC ((((((....))).))) were -18.5 kcal/mol and 66.4 °C.
Taken in the same sequence, the figures for GCGACCGAAAGGTGGCGC ((((((....)))..))) were -31.5 kcal/mol and 66.9 °C.
In the case of GCGACGACTCGC ((((....)))), the folding enthalpy in data set [1] is -17 kcal/mol. Moreover, the Tm in data set [2] is 45.8 °C.
As for GCGACGCCGAAAGGCCGC (((..(((....)))))), in data set [1], the folding enthalpy was -19.1 kcal/mol. Further, the Tm in data set [2] amounted to 58.1 °C.
The like results for GCGACGCCTCGC ((((....)))) were, in that order, -16.9 kcal/mol and 50.1 °C.
As for GCGACGCGAAAGCCCCGC (((..((....))..))), the folding enthalpy in data set [1] was -15.2 kcal/mol. In addition, the Tm in data set [2] turned out to be 44.4 °C.
For GCGACGCGAAAGCCGCGC (((..((....))..))), the folding enthalpy in data set [1] was -23.6 kcal/mol. Further, in data set [2], the Tm was found to be 67.1 °C.
